Screens (PubChem BioAssay)
FN deposition inh = inhibitors of fibronectin matrix deposition, primary screen, AH1F cells, Alexa488-fibronectin fluorescence, plate reader | AH1F fibroblasts, overnight | inhibition, % at 12.6 µM | 350,000 tested, 0.086% active | AID 743247, 2014;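 active means mean inhibition across replicates of 30% or more, regardless of how many single replicates reach that level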;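 further: positive control wells lacked labelled fibronectin entirely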
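Assay system: AH1F fibroblasts assembling fluorescent fibronectin matrix; Amount: 10000 AH1F cells per well; Buffer or medium: DMEM, 2% serum; Probe or stimulus: Alexa488-fibronectin, 24 nM final in well; Doses: single compound dose, delivered by pin transfer; Incubation: 1 h adhesion, overnight exposure; Measured by: fluorescence 485/525 nm; Read-out: fibronectin deposition inhibition.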
PGC1a acetyl inh = inhibitors of PGC1a acetylation signal, primary screen, cell-based, U2OS, AlphaScreen, inhibitor mode; AlphaScreen anti-acetyl-lysine; with virally co-expressed GCN5 acetyltransferase; inhibition, % at 15.6 µM; 350,000 tested, 0.17% active; AID 651687, 2012;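 active means every replicate shows inhibition of at least 40%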;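 further: 0% = neutral control wells and 100% = positive control wells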
FGF22 binding = binders of human FGF22 protein, primary screen, FGF22 synaptogenesis inhibitor project, biophysical, thermal shift, single point; activity (Tm shift, normalised), % at 9.99 µM; recombinant FGF22 thermal shift, SYPRO orange fluorescence; percent of sucrose octasulfate shift, DMSO zero; Fibroblast growth factor 22 (Homo sapiens), Q9HCT0; AID 651658, 2012; 340,000 tested, 1.5% active;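 active means mean Tm shift, scaled 0 neutral to 100 positive control, at about 1.3% or above, every replicate too, limit read from the data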
Target sequence (Q9HCT0 whole entry, looked up): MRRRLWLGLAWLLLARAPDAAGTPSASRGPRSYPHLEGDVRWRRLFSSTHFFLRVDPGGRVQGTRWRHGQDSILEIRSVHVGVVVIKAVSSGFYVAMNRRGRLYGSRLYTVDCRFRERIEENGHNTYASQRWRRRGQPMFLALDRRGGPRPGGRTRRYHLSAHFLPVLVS
PAX8 reporter = inhibitors of PAX8-driven TPO luciferase reporter, primary screen, RMG-I cells, single concentration. AID 652154, 2013. SteadyGlo, 24 h. 360,000 tested, 1.2% active. inhibition, % at 12.6 µM;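 active means mean replicate inhibition at least 60% with every replicate also reaching 60%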;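 further: luciferase light reporting Pax8 driven TPO promoter activity; plate controls were median of neutral control wells for no effect and mitoxantrone controls for full effect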
EWS-Fli block = EWS/Fli-driven NR0B1 reporter inhibitors, primary screen, A673 cells, NR0B1 luciferase, luminescence, MLPCN library. viability-normalised. inhibition, % at 12.6 µM. 350,000 tested, 0.67% active. AID 651661, 2012;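 active means mean inhibition of at least 50% after viability correction, with every replicate also passing that limit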;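 further: firefly luciferase signal divided by Alamar Blue viability fluorescence both relative to DMSO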
HIV Env fusion = inhibitors of HIV-1 Env-driven cell-cell fusion, primary screen, HeLa-JRFL effector, CEM21 target cells, luciferase. inhibition, % at 12.3 µM. 360,000 tested, 1.1% active;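 active means mean replicate inhibition score of at least 50 and every replicate individually at or above 50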;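 further: 0% = plate neutral controls and 100% = maraviroc near 300 nM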
Active calls of the source: *; . = no result given; [ ] = another dose, or the depositor's remark. Hits are enriched below; roughly 3.1% of the tested compounds scored in any of these assays.

SMILES	FN deposition inh	PGC1a acetyl inh	FGF22 binding	PAX8 reporter	EWS-Fli block	HIV Env fusion
O=C(C[C@@H]1C=C[C@@H](NS(=O)(=O)c2ccc(F)cc2)[C@H](CO)O1)NCCc1ccncc1	.	1.5	-0.2	-10.1	2.6	0.6[16.7 µM]
OCCN(Cc1cccnc1)Cc1ccccn1	-26.1	9.2	-0.2	27.2	5.9	.
C[C@@H]1CN([C@H](C)CO)C(=O)c2cc(NS(=O)(=O)c3ccc(Cl)cc3)ccc2O[C@@H](C)CCCCO[C@H]1CN(C)S(=O)(=O)c1cccs1	-13.9	1.6	0.0	13.3	2.2	62.6*[16.7 µM]
O=C(CN(c1ccc(F)cc1)S(=O)(=O)c1ccccc1)Nc1ccccc1C(=O)O	-24.7	-3.3	43.1*	9.4	-3.5	-5.0
CN1C[C@@H]2[C@@H]3C(=O)N(Cc4ccccc4)C(=O)[C@@H]3[C@](Cc3ccccc3)(C1=O)N2C(=O)c1ccc(C(C)(C)C)cc1	0.5	.	0.0	99.5*	21.1	11.8
Cc1cccc(NC(=O)CSc2n[nH]c(-c3ccncc3)n2)c1	-0.4	-2.9	.	-22.8	.	-2.4
Cc1cc(CSc2ccccc2)ccc1NC(=O)c1ccc(CN2CCOCC2)cc1	9.2	.	.	10.6	.	68.3*
CCOc1cc(/C=C2\CN(CC)C/C(=C\c3ccc(O)c(OCC)c3)C2=O)ccc1O	0.6	24.5	-0.6	13.4	61.0*	66.6*
Cc1csc(Nc2ccccc2)[n+]1-c1ccccc1	3.3	.	42.9*	-5.7	0.1	18.3
CN(C)C(=O)c1cccc(-c2cnc3c(NC=O)cc(-c4cccc(C(F)(F)F)c4)cn23)c1	-1.6	3.5	-0.9	.	12.7	56.0*
CCNC(=O)Nc1ccc2c(c1)C(=O)N(C)[C@@H]1CC[C@@H](CC(=O)N[C@H](C)c3ccccc3)O[C@H]1CO2	-0.5	.	0.2	-18.2	-6.4	-47.5[16.7 µM]
CN(C)C(=O)[C@@H]1[C@@H](CO)[C@@H]2Cn3c(ccc(-c4ccccc4)c3=O)[C@@H]2N1C(=O)c1ccccn1	.	.	0.1	.	2.0	.
C[C@@H]1CCCCO[C@H](CN(C)Cc2ccc3c(c2)OCO3)[C@H](C)CN([C@@H](C)CO)C(=O)c2cc(NC(=O)C3CCCCC3)ccc2O1	.	.	-0.3	-14.5	-6.9	-18.5[16.7 µM]
Cc1ccccc1CC1(C)C(=O)Nc2ccc(S(=O)(=O)NC3CCCCC3)cc21 (stereo unspecified)	-6.5	.	-0.4	12.8	-5.3	17.3
CN(C)CCCNC(=O)C[C@H]1CC[C@@H]2[C@H](COc3ccc(NS(C)(=O)=O)cc3C(=O)N2C)O1	-0.7	3.0	0.2	-40.5	-20.1	-12.4[16.7 µM]
COCC(=O)N1CC2(CCN(Cc3cccnc3)CC2)c2c(n(C)c3cc(OC)ccc23)[C@H]1CO	3.3	-2.7	.	1.2	0.4	.
Cc1ccc(S(=O)(=O)N[C@H]2C=C[C@@H](CC(=O)N3CCC(Cc4ccccc4)CC3)O[C@H]2CO)cc1	.	12.0	-0.5	-35.7	-0.8	56.1*[16.7 µM]
CCN(c1nc(N)c(C(=O)N=C(N)N)nc1Cl)C(C)C	0.2	.	0.0	107.2*	13.5	69.0*
Cc1ccc(S(=O)(=O)N(C)C[C@@H]2Oc3ccc(NS(=O)(=O)c4cccs4)cc3C(=O)N([C@H](C)CO)C[C@H]2C)cc1	.	15.3	0.1	-0.2	-24.7	4.6[16.7 µM]
C[C@H]1CN([C@@H](C)CO)C(=O)Cc2cc(NC(=O)Nc3ccccc3)ccc2O[C@H]1CN(C)S(=O)(=O)c1cccs1	.	4.1	-0.4	30.1	1.5	69.7*[16.7 µM]
COc1ccc(/C=C2/CCc3ccccc3C2=O)cc1OC	0.4	7.3	.	-75.7	.	58.2*
